According to ChEMBL document CHEMBL1151428, “Capability of 11 antipneumococcal antibiotics to select for resistance by multistep and single-step methodologies” (2007):
≈ marks a conversion by molar mass, not a printed value.

Experiments:
Format in all cases: functional
Streptococcus pneumoniae [1] = test: Antimicrobial activity against drug-resistant Streptococcus pneumoniae isolate 24 after 50 passages with moxifloxacin measured after 10 antibiotic-free subculture by multi-step resistance selection technique
Summary of the method: (§1)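 Mutants selected by daily broth passage in subinhibitory drug in cation-adjusted Mueller-Hinton broth with 5% lysed horse blood. Stability was tested by 10 daily passages on blood agar without antibiotic, then macrodilution MIC.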

Streptococcus pneumoniae [2] = test: Antimicrobial activity against drug-resistant Streptococcus pneumoniae isolate 24 after 14 passages with Telithromycin measured after 10 antibiotic-free subculture by multi-step resistance selection technique; summary of the method: as §1
Streptococcus pneumoniae [3] = test: Antimicrobial activity against drug-resistant Streptococcus pneumoniae isolate 24 by NCCLS M7-A7 method
Streptococcus pneumoniae [4] = test: Antimicrobial activity against drug-resistant Streptococcus pneumoniae isolate 1635 after 14 passages with azithromycin measured after 10 antibiotic-free subculture by multi-step resistance selection technique; summary of the method: as §1
Streptococcus pneumoniae [5] = test: Antimicrobial activity against drug-resistant Streptococcus pneumoniae isolate 1635 after 50 passages by multi-step resistance selection technique
Summary of the method: (§2)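 Daily serial passage in subinhibitory drug levels in 1 ml cation-adjusted Mueller-Hinton broth with 5% lysed horse blood; fresh broth for tigecycline. Each day, 10 μl were taken from the tube one to two dilutions below the MIC whose turbidity matched the growth control, and used to set the next MIC. MIC by macrodilution.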

Streptococcus pneumoniae [6] = test: Antimicrobial activity against drug-resistant Streptococcus pneumoniae isolate 3243 after 20 passages with moxifloxacin measured after 10 antibiotic-free subculture by multi-step resistance selection technique; summary of the method: as §1
Streptococcus pneumoniae [7] = test: Antimicrobial activity against drug-resistant Streptococcus pneumoniae isolate 3243 after 41 passages with clarithromycin measured after 10 antibiotic-free subculture by multi-step resistance selection technique
Streptococcus pneumoniae [8] = test: Antimicrobial activity against drug-resistant Streptococcus pneumoniae isolate 3243 after 29 passages with Telithromycin measured after 10 antibiotic-free subculture by multi-step resistance selection technique; summary of the method: as §1
Streptococcus pneumoniae [9] = test: Antimicrobial activity against drug-resistant Streptococcus pneumoniae isolate 3243 by NCCLS M7-A7 method
Streptococcus pneumoniae [10] = test: Antimicrobial activity against drug-resistant Streptococcus pneumoniae isolate 3676 after 50 passages with moxifloxacin measured after 10 antibiotic-free subculture by multi-step resistance selection technique
Streptococcus pneumoniae [11] = test: Antimicrobial activity against drug-resistant Streptococcus pneumoniae isolate 3274 after 48 passages with Telithromycin measured after 10 antibiotic-free subculture by multi-step resistance selection technique; summary of the method: as §1
Streptococcus pneumoniae [12] = test: Antimicrobial activity against drug-resistant Streptococcus pneumoniae isolate 3274 by NCCLS M7-A7 method
Streptococcus pneumoniae [13] = test: Antimicrobial activity against drug-resistant Streptococcus pneumoniae isolate 2527 by NCCLS M7-A7 method
Streptococcus pneumoniae [14] = test: Antimicrobial activity against drug-resistant Streptococcus pneumoniae isolate 2527 after 50 passages by multi-step resistance selection technique
Summary of the method: as §2, with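 “MIC. […]” for “MIC.”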

Streptococcus pneumoniae [15] = test: Antimicrobial activity against drug-resistant Streptococcus pneumoniae isolate 1077 after 49 passages with clindamycin measured after 10 antibiotic-free subculture by multi-step resistance selection technique
Streptococcus pneumoniae [16] = test: Antimicrobial activity against drug-resistant Streptococcus pneumoniae isolate 1077 after 29 passages with azithromycin measured after 10 antibiotic-free subculture by multi-step resistance selection technique; summary of the method: as §1
Streptococcus pneumoniae [17] = test: Antimicrobial activity against drug-resistant Streptococcus pneumoniae isolate 1077 after 15 passages with Telithromycin measured after 10 antibiotic-free subculture by multi-step resistance selection technique; summary of the method: as §1
Streptococcus pneumoniae [18] = test: Antimicrobial activity against drug-resistant Streptococcus pneumoniae isolate 1077 by NCCLS M7-A7 method
Streptococcus pneumoniae [19] = test: Antimicrobial activity against drug-resistant Streptococcus pneumoniae isolate 1076 after 14 passages with Telithromycin measured after 10 antibiotic-free subculture by multi-step resistance selection technique; summary of the method: as §1
Streptococcus pneumoniae [20] = test: Antimicrobial activity against drug-resistant Streptococcus pneumoniae isolate 1076 by NCCLS M7-A7 method
Streptococcus pneumoniae [21] = test: Antimicrobial activity against drug-resistant Streptococcus pneumoniae isolate 3009 after 18 passages with levofloxacin measured after 10 antibiotic-free subculture by multi-step resistance selection technique; summary of the method: as §1
Streptococcus pneumoniae [22] = test: Antimicrobial activity against drug-resistant Streptococcus pneumoniae isolate 3009 after 21 passages with gemifloxacin measured after 10 antibiotic-free subculture by multi-step resistance selection technique; summary of the method: as §1
Streptococcus pneumoniae [23] = test: Antimicrobial activity against drug-resistant Streptococcus pneumoniae isolate 3009 after 25 passages with clarithromycin measured after 10 antibiotic-free subculture by multi-step resistance selection technique
Streptococcus pneumoniae [24] = test: Antimicrobial activity against drug-resistant Streptococcus pneumoniae isolate 3009 after 50 passages by multi-step resistance selection technique
Summary of the method: as §2, with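 “MIC. […]” for “MIC.”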

Streptococcus pneumoniae [25] = test: Antimicrobial activity against drug-resistant Streptococcus pneumoniae isolate 1635 after 14 passages with clindamycin measured after 10 antibiotic-free subculture by multi-step resistance selection technique
Streptococcus pneumoniae [26] = test: Antimicrobial activity against drug-resistant Streptococcus pneumoniae isolate 37 after 14 passages with Telithromycin measured after 10 antibiotic-free subculture by multi-step resistance selection technique
Streptococcus pneumoniae [27] = test: Antimicrobial activity against drug-resistant Streptococcus pneumoniae isolate 3413 by NCCLS M7-A7 method
Streptococcus pneumoniae [28] = test: Antimicrobial activity against drug-resistant Streptococcus pneumoniae isolate 3413 after 30 passages with Telithromycin measured after 10 antibiotic-free subculture by multi-step resistance selection technique; summary of the method: as §1
Streptococcus pneumoniae [29] = test: Antimicrobial activity against drug-resistant Streptococcus pneumoniae isolate 3676 after 44 passages with clarithromycin measured after 10 antibiotic-free subculture by multi-step resistance selection technique
Streptococcus pneumoniae [30] = test: Antimicrobial activity against drug-resistant Streptococcus pneumoniae isolate 3676 after 14 passages with Telithromycin measured after 10 antibiotic-free subculture by multi-step resistance selection technique
Streptococcus pneumoniae [31] = test: Antimicrobial activity against drug-resistant Streptococcus pneumoniae isolate 3676 by NCCLS M7-A7 method
Streptococcus pneumoniae [32] = test: Antimicrobial activity against drug-resistant Streptococcus pneumoniae isolate 3665 after 14 passages with Telithromycin measured after 10 antibiotic-free subculture by multi-step resistance selection technique
Streptococcus pneumoniae [33] = test: Antimicrobial activity against drug-resistant Streptococcus pneumoniae isolate 3243 after 50 passages by multi-step resistance selection technique
Summary of the method: as §2, with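 “MIC. […]” for “MIC.”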

Streptococcus pneumoniae [34] = test: Antimicrobial activity against drug-resistant Streptococcus pneumoniae isolate 3274 after 50 passages by multi-step resistance selection technique; summary of the method: as §2
Streptococcus pneumoniae [35] = test: Antimicrobial activity against drug-resistant Streptococcus pneumoniae isolate 1076 after 50 passages by multi-step resistance selection technique
Summary of the method: as §2, with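 “MIC. […]” for “MIC.”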

Streptococcus pneumoniae [36] = test: Antimicrobial activity against drug-resistant Streptococcus pneumoniae isolate 37 after 50 passages by multi-step resistance selection technique
Summary of the method: (§3)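 Daily serial passage in broth at subinhibitory drug levels: 1 ml cation-adjusted Mueller-Hinton broth with 5% lysed horse blood; fresh broth for tigecycline. Each day 10 μl inoculum taken from the tube one to two dilutions below MIC matching growth-control turbidity, used to set next MIC.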

Streptococcus pneumoniae [37] = test: Antimicrobial activity against drug-resistant Streptococcus pneumoniae isolate 3413 after 50 passages by multi-step resistance selection technique; summary of the method: as §2
Streptococcus pneumoniae [38] = test: Antimicrobial activity against drug-resistant Streptococcus pneumoniae isolate 3676 after 50 passages by multi-step resistance selection technique
Summary of the method: as §3, with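 “MIC. Continued until ≥8-fold MIC rise, minimum 14, maximum 50 passages; MIC read by macrodilution.” for “MIC.”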

CC[C@H]1OC(=O)[C@H](C)C(=O)[C@H](C)[C@@H](O[C@@H]2O[C@H](C)C[C@H](N(C)C)[C@H]2O)[C@](C)(OC)C[C@@H](C)C(=O)[C@H](C)[C@H]2N(CCCCn3cnc(-c4cccnc4)c3)C(=O)O[C@]12C [TELITHROMYCIN]
MIC (Streptococcus pneumoniae [1]): 0.25 µg/mL (≈ 0.308 µM)
MIC (Streptococcus pneumoniae [2]): 16 µg/mL (≈ 19.7 µM)
MIC (Streptococcus pneumoniae [3]): 0.25 µg/mL (≈ 0.308 µM)
MIC (Streptococcus pneumoniae [4]): 0.004 µg/mL (≈ 0.00493 µM)
MIC (Streptococcus pneumoniae [5]): 0.008 µg/mL (≈ 0.00985 µM)
MIC (Streptococcus pneumoniae [6]): 0.016 µg/mL (≈ 0.0197 µM)
MIC (Streptococcus pneumoniae [7]): 0.016 µg/mL (≈ 0.0197 µM)
MIC (Streptococcus pneumoniae [8]): 0.06 µg/mL (≈ 0.0739 µM)
MIC (Streptococcus pneumoniae [9]): 0.004 µg/mL (≈ 0.00493 µM)
MIC (Streptococcus pneumoniae [10]): 0.06 µg/mL (≈ 0.0739 µM)
MIC (Streptococcus pneumoniae [11]): 0.5 µg/mL (≈ 0.616 µM)
MIC (Streptococcus pneumoniae [12]): 0.004 µg/mL (≈ 0.00493 µM)
MIC (Streptococcus pneumoniae [13]): 0.004 µg/mL (≈ 0.00493 µM)
MIC (Streptococcus pneumoniae [14]): 0.016 µg/mL (≈ 0.0197 µM)
MIC (Streptococcus pneumoniae [15]): 0.06 µg/mL (≈ 0.0739 µM)
MIC (Streptococcus pneumoniae [16]): 0.125 µg/mL (≈ 0.154 µM)
MIC (Streptococcus pneumoniae [17]): 0.25 µg/mL (≈ 0.308 µM)
MIC (Streptococcus pneumoniae [18]): 0.004 µg/mL (≈ 0.00493 µM)
MIC (Streptococcus pneumoniae [19]): > 64 µg/mL
MIC (Streptococcus pneumoniae [20]): 0.5 µg/mL (≈ 0.616 µM)
MIC (Streptococcus pneumoniae [21]): 0.016 µg/mL (≈ 0.0197 µM)
MIC (Streptococcus pneumoniae [22]): 0.03 µg/mL (≈ 0.0369 µM)
MIC (Streptococcus pneumoniae [23]): 0.06 µg/mL (≈ 0.0739 µM)
MIC (Streptococcus pneumoniae [24]): 0.03 µg/mL (≈ 0.0369 µM)
MIC (Streptococcus pneumoniae [25]): 0.008 µg/mL (≈ 0.00985 µM)
MIC (Streptococcus pneumoniae [26]): 8 µg/mL (≈ 9.85 µM)
MIC (Streptococcus pneumoniae [27]): 0.03 µg/mL (≈ 0.0369 µM)
MIC (Streptococcus pneumoniae [28]): 0.5 µg/mL (≈ 0.616 µM)
MIC (Streptococcus pneumoniae [29]): 0.03 µg/mL (≈ 0.0369 µM)
MIC (Streptococcus pneumoniae [30]): 0.06 µg/mL (≈ 0.0739 µM)
MIC (Streptococcus pneumoniae [31]): 0.06 µg/mL (≈ 0.0739 µM)
MIC (Streptococcus pneumoniae [32]): 0.25 µg/mL (≈ 0.308 µM)

C[C@@H](O)[C@H]1C(=O)N2C(C(=O)O)=C(SCCNC=N)C[C@H]12 [IMIPENEM ANHYDROUS]
MIC (Streptococcus pneumoniae [1]): 0.5 µg/mL (≈ 1.67 µM)
MIC (Streptococcus pneumoniae [2]): 0.25 µg/mL (≈ 0.835 µM)
MIC (Streptococcus pneumoniae [3]): 0.5 µg/mL (≈ 1.67 µM)
MIC (Streptococcus pneumoniae [4]): 0.002 µg/mL (≈ 0.00668 µM)
MIC (Streptococcus pneumoniae [5]): 0.002 µg/mL (≈ 0.00668 µM)
MIC (Streptococcus pneumoniae [6]): 0.004 µg/mL (≈ 0.0134 µM)
MIC (Streptococcus pneumoniae [7]): 0.03 µg/mL (≈ 0.1 µM)
MIC (Streptococcus pneumoniae [8]): 0.016 µg/mL (≈ 0.0534 µM)
MIC (Streptococcus pneumoniae [33]): 0.016 µg/mL (≈ 0.0534 µM)
MIC (Streptococcus pneumoniae [9]): 0.016 µg/mL (≈ 0.0534 µM)
MIC (Streptococcus pneumoniae [10]): 0.03 µg/mL (≈ 0.1 µM)
MIC (Streptococcus pneumoniae [11]): 0.016 µg/mL (≈ 0.0534 µM)
MIC (Streptococcus pneumoniae [34]): 0.03 µg/mL (≈ 0.1 µM)
MIC (Streptococcus pneumoniae [12]): 0.016 µg/mL (≈ 0.0534 µM)
MIC (Streptococcus pneumoniae [13]): 0.25 µg/mL (≈ 0.835 µM)
MIC (Streptococcus pneumoniae [14]): 0.25 µg/mL (≈ 0.835 µM)
MIC (Streptococcus pneumoniae [15]): 0.004 µg/mL (≈ 0.0134 µM)
MIC (Streptococcus pneumoniae [16]): 0.008 µg/mL (≈ 0.0267 µM)
MIC (Streptococcus pneumoniae [17]): 0.008 µg/mL (≈ 0.0267 µM)
MIC (Streptococcus pneumoniae [18]): 0.008 µg/mL (≈ 0.0267 µM)
MIC (Streptococcus pneumoniae [19]): 0.004 µg/mL (≈ 0.0134 µM)
MIC (Streptococcus pneumoniae [20]): 0.008 µg/mL (≈ 0.0267 µM)
MIC (Streptococcus pneumoniae [35]): 0.008 µg/mL (≈ 0.0267 µM)
MIC (Streptococcus pneumoniae [22]): 0.008 µg/mL (≈ 0.0267 µM)
MIC (Streptococcus pneumoniae [24]): 0.008 µg/mL (≈ 0.0267 µM)
MIC (Streptococcus pneumoniae [25]): 0.002 µg/mL (≈ 0.00668 µM)
MIC (Streptococcus pneumoniae [36]): 0.5 µg/mL (≈ 1.67 µM)
MIC (Streptococcus pneumoniae [26]): 0.25 µg/mL (≈ 0.835 µM)
MIC (Streptococcus pneumoniae [27]): 0.125 µg/mL (≈ 0.418 µM)
MIC (Streptococcus pneumoniae [37]): 0.06 µg/mL (≈ 0.2 µM)
MIC (Streptococcus pneumoniae [28]): 0.125 µg/mL (≈ 0.418 µM)
MIC (Streptococcus pneumoniae [29]): 0.016 µg/mL (≈ 0.0534 µM)
MIC (Streptococcus pneumoniae [30]): 0.008 µg/mL (≈ 0.0267 µM)
MIC (Streptococcus pneumoniae [38]): 0.016 µg/mL (≈ 0.0534 µM)
MIC (Streptococcus pneumoniae [31]): 0.016 µg/mL (≈ 0.0534 µM)
MIC (Streptococcus pneumoniae [32]): 0.008 µg/mL (≈ 0.0267 µM)
